Results on 3 compounds are retold here after ChEMBL document CHEMBL1126589, “Substituted 3-(phenylmethyl)-1H-indole-5-carboxamides and 1-(phenylmethyl)indole-6-carboxamides as potent, selective, orally active antagonists of the peptidoleukotrienes” (J Med Chem, 1993).

Data set [1] addresses T1, Cysteinyl leukotriene receptor 1 (Cavia porcellus, UniProt Q2NNR5).
T1 sequence (Q2NNR5 whole entry): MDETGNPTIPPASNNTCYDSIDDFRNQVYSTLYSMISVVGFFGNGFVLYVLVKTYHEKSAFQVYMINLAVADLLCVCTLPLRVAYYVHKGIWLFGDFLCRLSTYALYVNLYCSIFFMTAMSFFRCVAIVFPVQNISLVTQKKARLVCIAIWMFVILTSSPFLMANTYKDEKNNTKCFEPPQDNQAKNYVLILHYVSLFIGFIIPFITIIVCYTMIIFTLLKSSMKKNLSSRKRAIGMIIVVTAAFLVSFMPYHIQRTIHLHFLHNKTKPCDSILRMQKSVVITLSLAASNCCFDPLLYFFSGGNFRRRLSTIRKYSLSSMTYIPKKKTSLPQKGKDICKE
The data set can be described thus: Binding affinity to the leukotriene receptor (LTD4) from guinea pig lung parenchymal membranes assayed using [3H]LTD4 as radioligand. In kind it is tissue-based, Lung parenchyma. The essentials: (§1)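 Displacement of [3H]LTD4 from guinea pig lung parenchymal membranes; Ki is the mean of two experiments run in duplicate with separate batches, reported as pKi (-log Ki).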

The subject of data set [2] is Rattus norvegicus. The data set can be described thus: Maximum concentration in whole blood recorded in the period 0-24 hr postdose of 1 mg/kg in rat (normalized to a 1 mg/kg dose). In kind it is ADME, organism-based. More on the design: dose 1 mg/kg. Particulars: in vivo. The method, boiled down: (§2)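 Sprague-Dawley rats, fasted overnight, cannulated in carotid artery and/or jugular vein at least 20 h before dosing. Oral doses 1 or 2.5 mg/kg, iv 2.5 mg/kg via jugular cannula, in polyethylene glycol/phosphate buffered saline. Unchanged compound in whole blood measured by HPLC over 0–24 h; AUC by trapezoidal rule; values also normalized to 1.0 mg/kg.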

Data set [3] has as its target T2, Cysteinyl leukotriene receptor 1 (Cavia porcellus) (UniProt Q2NNR5).
T2 sequence (whole entry): T1 sequence (Q2NNR5 whole entry)
Briefly: Binding affinity against leukotriene receptor (LTE4) from guinea pig tracheal spirals. In kind it is tissue-based. The method, boiled down:
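Functional antagonism in isolated guinea pig tracheal spirals contracted with LTE4 as agonist; KB derived from concentration-response curves, n = number of curves.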

Data set [4] deals with Cavia porcellus. Briefly: Effective dose against LTD4-induced bronchoconstriction in guinea pig after peroral administration. In kind it is functional. Particulars: po. The essentials: (§3)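 Conscious guinea pigs challenged with LTD4 ("dyspnea" model) after oral or intravenous dosing; percent protection from LTD4-induced dyspnea plotted against dose to derive ED50; po/iv ratio taken from the oral and intravenous ED50 values.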

In data set [5] the test system is Cavia porcellus. The data set can be described thus: Effective dose against LTD4-induced bronchoconstriction in guinea pig after intravenous administration. In kind it is functional. The essentials:
as §3

In data set [6] the test system is Rattus norvegicus. Briefly: Integrated area under the blood concentration vs time curve for the period 0-24 hr postdose of 1 mg/kg (normalized to a 1 mg/kg dose) in rat. In kind it is ADME, organism-based. More on the design: dose 1 mg/kg, time < 24 hr. Conditions: in vivo. The essentials:
as §2

A short description of data set [7]: ED50 ratio of LTD4 peroral administration / LTD4 intravenous administration. In kind it is functional. The method, boiled down: as §3
Data set [8] deals with Rattus norvegicus. The data set can be described thus: Integrated area under the blood concentration vs time curve for the period 0-24 hr postdose of 1 mg/kg in rat. In kind it is ADME, organism-based. More on the design: time < 24 hr, dose 1 mg/kg. Particulars: in vivo.
Data set [9] has as its target T1, Cysteinyl leukotriene receptor 1. Briefly: Binding affinity against leukotriene receptor (LTD4) from guinea pig lung parenchymal membranes using [3H]LTD4 as radio ligand. In kind it is tissue-based, Lung parenchyma. The essentials:
as §1

Data set [10] in a line: Maximum concentration in whole blood recorded in the period 0-24 hr postdose of 1 mg/kg in rat. More on the design: dose 1 mg/kg. In kind it is ADME, organism-based.
A short description of data set [11]: Integrated area under the blood concentration vs time curve for the period 0-24 hr postdose of 5.0 mg/kg (normalized to a 1 mg/kg dose) GP. In kind it is ADME, organism-based. Also noted: dose 5 mg/kg, time < 24 hr. Particulars: guinea pig, in vivo. The method, boiled down:
(§4)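 Guinea pigs, fasted overnight and cannulated at least 20 h beforehand, given 5 mg/kg orally and intravenously (jugular cannula) in polyethylene glycol/phosphate buffered saline.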

The test system of data set [12] is Rattus norvegicus. Briefly: Integrated area under the blood concentration vs time curve for the period 0-24 hr postdose of 2.5 mg/kg (normalized to a 1 mg/kg dose) in rat. In kind it is ADME, organism-based. Also noted: dose 2.5 mg/kg, time < 24 hr. Conditions: in vivo. The essentials:
as §2

Data set [13] is described as follows: Maximum concentration in whole blood recorded in the period 0-24 hr postdose of 2.5 mg/kg in rat (normalized to a 1 mg/kg dose). In kind it is ADME, organism-based. More on the design: dose 2.5 mg/kg. Particulars: in vivo. The method, boiled down: as §2
The nature of data set [14]: Bioavailability was determined in GP. In kind it is ADME, organism-based, Cavia porcellus. Conditions: guinea pig, in vivo. The method, boiled down:
as §4

The nature of data set [15]: Bioavailability in rat. In kind it is ADME, organism-based. Particulars: in vivo. The essentials: as §2
Data set [16] is described as follows: Maximum concentration in whole blood recorded in the period 0-24 hr postdose of 5.0 mg/kg GP (normalized to a 1 mg/kg dose). In kind it is ADME, organism-based. Also noted: dose 5 mg/kg. Particulars: guinea pig, in vivo. The method, boiled down: as §4

For `CCCn1cc(Cc2ccc(C(=O)NS(=O)(=O)c3ccccc3C)cc2OC)c2cc(C(=O)NCC3CCCC3)ccc21`, in data set [1], the Ki – broadly, a measure of affinity in units of concentration, obtained from inhibition or displacement – was 0.316 nM. Further, the Cmax (in general, the peak of the concentration-time curve) in the data set on Rattus norvegicus [2] is 106 ng/mL. Besides, the pKB (in general, the negative decadic logarithm of the KB, by convention in mol/L) in data set [3] was 8.7. In addition, the figures for the ED50 with Cavia porcellus [4] and in the data set with Cavia porcellus [5] were 4.8 µmol/kg and 0.03 µmol/kg, respectively. The AUC with Rattus norvegicus [6] was determined as 1610 ng·h/mL. Moreover, the Ratio in [7] was determined as 179.

For the compound `CCC(CC)CNC(=O)c1ccc2c(c1)c(Cc1ccc(C(=O)NS(=O)(=O)c3ccccc3C)cc1OC)cn2C`, the AUC with Rattus norvegicus [8] stood at 5740 ng·h/mL. Also, in data set [3], the pKB amounted to 8. In addition, the ED50 (as a rule, the midpoint of the dose-response relation) came to 14.7 µmol/kg in the data set on Cavia porcellus [4] and 1.09 µmol/kg in the data set on Cavia porcellus [5]. In [9], affinity was put at a Ki of 2 nM. The concentration in data set [10] peaked (Cmax) at 410 ng/mL. Besides, the Ratio in data set [7] stood at 14.

For `CCC(CC)CNC(=O)c1ccc2c(c1)c(Cc1ccc(C(=O)NS(=O)(=O)c3ccccc3C)cc1OC)cn2CC`, the affinity in data set [1], expressed as Ki, was 1 nM. The results for the AUC (in [11]; with Rattus norvegicus [12]) were 207 ng·h/mL and 4070 ng/h/mL, respectively. Also, the Cmax was 540 ng/mL in [13] and 92 ng/mL in [16]. The compound further had a pKB in data set [3] of 9.5. In addition, the bioavailability (as a rule, dose-corrected exposure relative to a reference, in per cent) in data set [14] came out at 5.1%; in data set [15] it was 28.1%. The ED50 in the data set on Cavia porcellus [4] was 5.3 µmol/kg; in the data set with Cavia porcellus [5], 0.07 µmol/kg. Moreover, in [7], the Ratio is recorded as 81.
